Data as given in ChEMBL document CHEMBL1142176, “Antileishmanial effect of 3-aminooxy-1-aminopropane is due to polyamine depletion” (Antimicrob Agents Chemother, 2007).
The source made the active and inactive calls. The rule behind the calls is not given here.

How the values were obtained:
J774.A1 = assay: Growth inhibition of J774A.1 macrophage cells after 24 hrs by MTT method; format: functional, cell-based; conditions: Mus musculus, J774.A1, 24 h
In short: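 J774A.1 murine macrophages kept at 37°C in RPMI 1640 with 10% FBS. Viability was read 24 h after drug addition.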

[1] = target: T1, Ornithine decarboxylase (Leishmania donovani) (UniProt P27116); assay: Inhibition of ODC in Leishmania donovani promastigotes at 50 uM after 48 hrs
T1 sequence (whole entry): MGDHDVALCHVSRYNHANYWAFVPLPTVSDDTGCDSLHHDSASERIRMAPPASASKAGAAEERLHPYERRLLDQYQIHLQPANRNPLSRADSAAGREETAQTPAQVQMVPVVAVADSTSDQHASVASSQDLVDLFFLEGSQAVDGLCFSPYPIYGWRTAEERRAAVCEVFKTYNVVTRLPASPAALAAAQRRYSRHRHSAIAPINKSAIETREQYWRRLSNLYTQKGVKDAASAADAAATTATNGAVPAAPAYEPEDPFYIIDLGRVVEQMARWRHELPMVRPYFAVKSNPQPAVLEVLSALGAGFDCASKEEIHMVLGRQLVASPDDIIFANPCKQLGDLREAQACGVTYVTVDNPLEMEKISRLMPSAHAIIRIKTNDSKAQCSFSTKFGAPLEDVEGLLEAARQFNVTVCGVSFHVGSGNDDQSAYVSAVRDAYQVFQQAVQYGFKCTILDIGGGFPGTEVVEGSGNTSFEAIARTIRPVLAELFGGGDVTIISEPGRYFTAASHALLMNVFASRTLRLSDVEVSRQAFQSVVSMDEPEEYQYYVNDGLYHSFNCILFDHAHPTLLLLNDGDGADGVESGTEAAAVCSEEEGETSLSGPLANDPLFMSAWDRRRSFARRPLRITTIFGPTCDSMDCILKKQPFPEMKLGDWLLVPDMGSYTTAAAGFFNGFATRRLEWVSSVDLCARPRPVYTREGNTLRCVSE
In short: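 Late-log promastigotes (1 x 10^7) were treated 48 h, then washed in PBS and freeze-thaw lysed in 50 mM Tris-HCl pH 7.5, 10 µM EDTA, 2.5 mM DTT. Released 14CO2 is expressed as nmol CO2/mg protein/h (Bradford). Mean ± SD, n = 3.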

Leishmania donovani [2] = assay: Reduction of putrescine level in Leishmania donovani promastigotes at 50 uM for after 48 hrs relative to control; format: functional; design: scale not given: the % may be the effect or the level left
In short: (§1)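 Log-phase promastigotes (1 x 10^7) were exposed 48 h and pelleted at 2,000 x g, 4°C. Acid extracts were dansyl-chloride derivatized before column and analysed by C18 reversed-phase HPLC. Values are vs untreated controls, mean ± SD (n = 3), Student's t test, P < 0.05.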

Leishmania donovani [3] = assay: Reduction of spermidine level in Leishmania donovani promastigotes at 50 uM after 48 hrs relative to control; format: functional; design: scale not given: the % may be the effect or the level left; in short: as §1
Leishmania donovani [4] = assay: Reduction of trypanothione level in Leishmania donovani promastigotes at 50 uM after 48 hrs relative to control; format: functional; design: scale not given: the % may be the effect or the level left
In short: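 Log-phase promastigotes were treated 48 h before harvest, compared with untreated controls. Mean ± SD, n = 3, Student's t test.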

Leishmania donovani [5] = assay: Growth inhibition of Leishmania donovani AG83 promastigotes transfected with episomal ODC gene construct overproducing ODC; format: functional, organism-based
In short: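 Late-log-phase promastigotes, cultured at 22°C in M-199 (Hanks' salts, 25 mM HEPES, 10% FBS, gentamicin), were exposed to drug for 72 h. MTT was then added for 4 h, the reaction was stopped with acidic isopropanol, and absorbance was read at 570 nm to give IC50. Two or more independent experiments were run in triplicate.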

Leishmania donovani [6] = assay: Growth inhibition of Leishmania donovani AG83 amastigotes transfected with episomal ODC gene construct overproducing ODC; format: functional, organism-based
Leishmania donovani [7] = assay: Growth inhibition of Leishmania donovani promastigotes S1 LV patient isolate in J774A.1 cells after 5 days; format: functional, organism-based
Leishmania donovani [8] = assay: Growth inhibition of Leishmania donovani amastigotes S1 LV patient isolate in J774A.1 cells after 5 days; format: functional, organism-based; conditions: J774.A1, 120 h
In short: (§2)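 J774A.1 murine macrophages kept at 37°C in RPMI 1640 with 10% FBS. 1 x 10^5 cells per well were infected with 1 x 10^6 stationary-phase luciferase-expressing (pGL-NEO LUC) promastigotes in M-199 with 10% FBS. Free parasites were washed off after 3 h, then drug was added at a range of concentrations for 5 days. Luciferase was read from washed adherent macrophages, and IC50 was taken from a concentration vs RLU plot.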

Leishmania donovani [9] = assay: Growth inhibition of Leishmania donovani SAG-resistant R1 LV patient isolate promastigotes in J774A.1 cells after 5 days; format: functional, organism-based
Leishmania donovani [10] = assay: Growth inhibition of Leishmania donovani SAG-resistant R1 LV patient isolate amastigotes in J774A.1 cells after 5 days; format: functional, organism-based; conditions: J774.A1, 120 h; in short: as §2
Leishmania donovani [11] = assay: Growth inhibition of Leishmania donovani SAG-resistant R2 LV patient isolate promastigotes in J774A.1 cells after 5 days; format: functional, organism-based
Leishmania donovani [12] = assay: Growth inhibition of Leishmania donovani SAG-resistant R2 LV patient isolate amastigotes in J774A.1 cells after 5 days; format: functional, organism-based; conditions: J774.A1, 120 h; in short: as §2
Leishmania donovani [13] = assay: Growth inhibition of Leishmania donovani SAG-resistant GE1 LV patient isolate promastigotes in J774A.1 cells after 5 days; format: functional, organism-based
Leishmania donovani [14] = assay: Growth inhibition of Leishmania donovani SAG-resistant GE1 LV patient isolate amastigotes in J774A.1 cells after 5 days; format: functional, organism-based; conditions: J774.A1, 120 h; in short: as §2
Leishmania donovani [15] = assay: Reversal of growth inhibition of Leishmania donovani promastigotes at 50uM after 24 hrs of 1 mM putrescine treatment; format: functional, organism-based
In short: (§3)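 Promastigotes grown at 22°C in M-199 (Hanks' salts, 25 mM HEPES, 10% FBS, 100 µg/ml gentamicin) with 50 µM drug. 1 mM putrescine or spermidine was added after 24 h or 48 h of treatment. Growth was followed over 120 h by hemocytometer counts every 24 h. Mean ± SD of three determinations.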

Leishmania donovani [16] = assay: Reversal of growth inhibition of Leishmania donovani promastigotes at 50 uM after 48 hrs of 1 mM spermidine treatment; format: functional, organism-based; in short: as §3
Leishmania donovani [17] = assay: Reversal of growth inhibition of Leishmania donovani promastigotes at 50uM after 48 hrs of 1 mM putrescine treatment; format: functional, organism-based; in short: as §3
Leishmania donovani [18] = assay: Reversal of growth inhibition of Leishmania donovani promastigotes at 50 uM after 24 hrs of 1 mM spermidine treatment; format: functional, organism-based; in short: as §3
Leishmania donovani [19] = assay: Growth inhibition of wild type Leishmania donovani AG83 promastigotes after 72 hrs by MTT method; conditions: AG83, 72 h
Leishmania donovani [20] = assay: Growth inhibition of wild type Leishmania donovani AG83 amastigotes in J774A.1 after 5 days by luciferase reporter assay; conditions: AG83, J774.A1, 120 h

`NCCCON` gave an IC50 (J774.A1) greater than 200 µM, an inhibition [1] of 76% and an Activity (Leishmania donovani [2]) of 70%. It also gave an Activity (Leishmania donovani [3]) of 44%, an Activity (Leishmania donovani [4]) of 79% and an IC50 (Leishmania donovani [5]) of 155 µM. The IC50 (Leishmania donovani [6]) was greater than 100 µM, the IC50 (Leishmania donovani [7]) was 19 µM and the IC50 (Leishmania donovani [8]) was 10 µM. The IC50 (Leishmania donovani [9]) was greater than 400 µM, the IC50 (Leishmania donovani [10]) was greater than 200 µM and the IC50 (Leishmania donovani [11]) was 46 µM. For the same molecule, the IC50 (Leishmania donovani [12]) was greater than 200 µM, the IC50 (Leishmania donovani [13]) was greater than 400 µM and the IC50 (Leishmania donovani [14]) was greater than 200 µM. The Activity (Leishmania donovani [15]) was “Active”, the Activity (Leishmania donovani [16]) was “Active” and the Activity (Leishmania donovani [17]) was “Active”. For the same molecule, the Activity (Leishmania donovani [18]) was “Active”, the IC50 (Leishmania donovani [19]) was 42 µM and the IC50 (Leishmania donovani [20]) was 5 µM.

`NCCCC(N)(C(=O)O)C(F)F` (stereo not drawn) [EFLORNITHINE] was tested, and the IC50 (Leishmania donovani [19]) was greater than 10000 µM and the IC50 (Leishmania donovani [20]) was 50 µM.
